Converted amounts (≈) assume the structure as drawn. The source made the active and inactive calls. No cut-off for these calls is given here.
Columns and labels:
[1] = test system: Candida albicans; experiment: Antifungal activity against Candida albicans 14936 after 48 hrs by broth microdilution method; type: functional; conditions: Candida albicans, 14936, 48 h
How it was run: (§1)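 Modified CLSI M27-A2 broth microdilution. Yeast at (0.5−1) × 10^3 CFU/mL in MOPS-buffered RPMI 1640 was mixed 1:1 with peptide serially diluted in 0.2% BSA and incubated 48 h at 28 °C. Absorbance was read at 492 nm; MIC is the lowest concentration inhibiting 95% of growth. Triplicate, three biological replicates.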

[2] = test system: Candida albicans; experiment: Antifungal activity against Candida albicans cgmcc 2.2086 in presence of 25% human heat-inactivated serum by broth dilution method; type: functional
[3] = test system: Candida albicans; experiment: Antifungal activity against Candida albicans cgmcc 2.2086 in presence of KCl by broth dilution method; type: functional
[4] = test system: Candida albicans; experiment: Antifungal activity against fluconazole-resistant Candida albicans 56452 after 48 hrs by broth microdilution method; type: functional; conditions: Candida albicans, 56452, 48 h; how it was run: as §1
[5] = test system: Candida albicans; experiment: Antifungal activity against Candida albicans cgmcc 2.2086 in presence of 50% human heat-inactivated serum by broth dilution method; type: functional
[6] = test system: Candida albicans; experiment: Fungicidal activity against Candida albicans 14936 after 96 hrs; type: functional; conditions: Candida albicans, 14936, 96 h; read-out: MFC99.9
How it was run: (§2)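 After the 48 h, 28 °C broth microdilution in MOPS-buffered RPMI 1640 (inoculum (0.5−1) × 10^3 CFU/mL), 50 μL from each well was plated on YM agar for a further 48 h at 28 °C. MFC is the lowest concentration killing at least 99.9% of cells. Triplicate, three biological replicates.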

[7] = test system: Candida albicans; experiment: Fungicidal activity against Candida albicans SP3931 after 96 hrs; type: functional; conditions: SP3931, 96 h, read-out: MFC99.9; how it was run: as §2
[8] = test system: Candida albicans; experiment: Antifungal activity against Candida albicans SP3903 after 48 hrs by broth microdilution method; type: functional; conditions: SP3903, 48 h; how it was run: as §1
[9] = test system: Candida tropicalis; experiment: Fungicidal activity against Candida tropicalis cgmcc 2.1975 after 96 hrs; type: functional; conditions: cgmcc 2.1975, 96 h, read-out: MFC99.9
How it was run: (§3)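 Wells from the 48 h, 28 °C RPMI 1640/MOPS microdilution plates were plated on YM agar and incubated a further 48 h at 28 °C. MFC is the lowest concentration killing at least 99.9% of cells. Run in triplicate with three biological replicates.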

[10] = test system: Candida albicans; experiment: Fungicidal activity against Candida albicans isolated from alveolar fluid after 96 hrs; type: functional; conditions: read-out: MFC99.9; how it was run: as §2
[11] = test system: Pichia kudriavzevii; experiment: Antifungal activity against Candida krusei cgmcc 2.1857 after 48 hrs by broth microdilution method; type: functional; conditions: cgmcc 2.1857, 48 h
How it was run: (§4)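 Modified CLSI M27-A2 broth microdilution. Yeast were suspended in MOPS-buffered RPMI 1640 at a final (0.5−1) × 10^3 CFU/mL and mixed 1:1 with peptide serially diluted in 0.2% BSA. Plates were incubated 48 h at 28 °C and read at A492. MIC is the lowest concentration giving 95% inhibition. Run in triplicate with three biological replicates.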

[12] = test system: Candida albicans; experiment: Fungicidal activity against fluconazole-resistant Candida albicans 56452 after 96 hrs; type: functional; conditions: Candida albicans, 56452, 96 h; read-out: MFC99.9; how it was run: as §2
[13] = test system: Candida albicans; experiment: Antifungal activity against Candida albicans 58288 after 48 hrs by broth microdilution method; type: functional; conditions: Candida albicans, 58288, 48 h; how it was run: as §1
[14] = test system: Candida albicans; experiment: Fungicidal activity against fluconazole-resistant Candida albicans 56214 after 96 hrs; type: functional; conditions: Candida albicans, 56214, 96 h; read-out: MFC99.9; how it was run: as §2
[15] = test system: Candida albicans; experiment: Fungicidal activity against Candida albicans SP3902 after 96 hrs; type: functional; conditions: SP3902, 96 h, read-out: MFC99.9; how it was run: as §2
[16] = test system: Candida albicans; experiment: Antifungal activity against Candida albicans SP3876 after 48 hrs by broth microdilution method; type: functional; conditions: SP3876, 48 h; how it was run: as §1
[17] = test system: Lipid bilayer; experiment: Binding affinity to phosphatidylcholine/phosphatidylethanolamine/phosphatidylinositol/ergosterol large unilamellar vesicle assessed as induction of calcein leakage at 2 to 32 uM after 15 mins by spectrofluorophotometric method
How it was run: (§5)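 Large unilamellar vesicles were made from PG/CL/PE (2:1:7), PC/PE/PI/ergosterol (5:4:1:2) or PC/cholesterol (10:1), loaded with 70 mM calcein in Tris/NaCl/EDTA buffer at pH 7.4, frozen and thawed 20 times, and extruded through 100 nm filters. Free dye was removed by gel filtration, and peptide-induced calcein release was measured.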

[18] = test system: Candida albicans; experiment: Antifungal activity against Candida albicans SP3931 after 48 hrs by broth microdilution method; type: functional; conditions: SP3931, 48 h; how it was run: as §1
[19] = test system: Pichia kudriavzevii; experiment: Fungicidal activity against Candida krusei cgmcc 2.1857 after 96 hrs; type: functional; conditions: cgmcc 2.1857, 96 h, read-out: MFC99.9; how it was run: as §3
[20] = test system: Candida albicans; experiment: Fungicidal activity against Candida albicans 58288 after 96 hrs; type: functional; conditions: Candida albicans, 58288, 96 h; read-out: MFC99.9; how it was run: as §2
[21] = test system: Lipid bilayer; experiment: Binding affinity to phosphatidylcholine/cholesterol large unilamellar vesicle assessed as induction of calcein leakage at 2 to 32 uM after 15 mins by spectrofluorophotometric method; conditions: 0.25 h; how it was run: as §5
[22] = test system: Candida albicans; experiment: Fungicidal activity against fluconazole-resistant Candida albicans 17546 after 96 hrs; type: functional; conditions: Candida albicans, 17546, 96 h; read-out: MFC99.9; how it was run: as §2
[23] = test system: Candida albicans; experiment: Antifungal activity against Candida albicans cgmcc 2.2086 in presence of ZnCl2 by broth dilution method; type: functional
[24] = test system: Candida parapsilosis; experiment: Antifungal activity against Candida parapsilosis cgmcc 2.3989 after 48 hrs by broth microdilution method; type: functional; conditions: Lodderomyces parapsilosis, cgmcc 2.3989, 48 h; how it was run: as §4
[25] = test system: Candida albicans; experiment: Antifungal activity against fluconazole-resistant Candida albicans 56214 after 48 hrs by broth microdilution method; type: functional; conditions: Candida albicans, 56214, 48 h; how it was run: as §1
[26] = test system: Candida albicans; experiment: Fungicidal activity against Candida albicans SP3903 after 96 hrs; type: functional; conditions: SP3903, 96 h, read-out: MFC99.9; how it was run: as §2
[27] = test system: Candida tropicalis; experiment: Antifungal activity against Candida tropicalis cgmcc 2.1975 after 48 hrs by broth microdilution method; type: functional; conditions: cgmcc 2.1975, 48 h; how it was run: as §4
[28] = test system: Candida albicans; experiment: Antifungal activity against Candida albicans cgmcc 2.2086 in presence of MgCl2 by broth dilution method; type: functional
[29] = test system: Candida albicans; experiment: Antifungal activity against Candida albicans cgmcc 2.2086 after 48 hrs by broth microdilution method; type: functional; conditions: cgmcc 2.2086, 48 h; how it was run: as §1
[30] = test system: Candida albicans; experiment: Antifungal activity against fluconazole-resistant Candida albicans 17546 after 48 hrs by broth microdilution method; type: functional; conditions: Candida albicans, 17546, 48 h; how it was run: as §1
[31] = test system: Candida parapsilosis; experiment: Fungicidal activity against Candida parapsilosis cgmcc 2.3989 after 96 hrs; type: functional; conditions: Lodderomyces parapsilosis, cgmcc 2.3989, 96 h; read-out: MFC99.9; how it was run: as §3
[32] = test system: Candida albicans; experiment: Antifungal activity against Candida albicans SP3902 after 48 hrs by broth microdilution method; type: functional; conditions: SP3902, 48 h; how it was run: as §1
[33] = test system: Candida albicans; experiment: Antifungal activity against Candida albicans cgmcc 2.2086 in presence of CaCl2 by broth dilution method; type: functional
[34] = test system: Candida albicans; experiment: Fungicidal activity against Candida albicans SP3876 after 96 hrs; type: functional; conditions: SP3876, 96 h, read-out: MFC99.9; how it was run: as §2
[35] = test system: Candida albicans; experiment: Antifungal activity against Candida albicans isolated from alveolar fluid after 48 hrs by broth microdilution method; type: functional; how it was run: as §1
[36] = test system: Candida albicans; experiment: Disruption of cytoplasmic membrane electrical potential in Candida albicans cgmcc 2.2086 at MFC after 800 secs by DiSC3-5 dye-based fluorescence spectrophotometric method; type: functional, organism-based
How it was run: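 Cells were loaded with the membrane potential-sensitive dye DiSC3-5, and its release on peptide treatment (various concentrations, including 1× MBC/MFC) was monitored as increasing fluorescence over 800 s.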

[37] = test system: Candida albicans; experiment: Fungicidal activity against Candida albicans cgmcc 2.2086 after 96 hrs; type: functional; conditions: cgmcc 2.2086, 96 h, read-out: MFC99.9; how it was run: as §2
[38] = test system: Candida albicans; experiment: Antifungal activity against Candida albicans cgmcc 2.2086 in presence of FeCl3 by broth dilution method; type: functional
[39] = test system: Candida albicans; experiment: Antifungal activity against Candida albicans cgmcc 2.2086 in presence of NaCl by broth dilution method; type: functional
[40] = test system: Candida albicans; experiment: Antifungal activity against Candida albicans cgmcc 2.2086 in presence of 12.5% human heat-inactivated serum by broth dilution method; type: functional
[41] = test system: Candida albicans; experiment: Antifungal activity against Candida albicans cgmcc 2.2086 in presence of NH4Cl by broth dilution method; type: functional

OC(Cn1cncn1)(Cn1cncn1)c1ccc(F)cc1F [FLUCONAZOLE]
MIC95 [1]: 32 µM (≈ 9.8 µg/mL)
MIC [2]: 1 µM
MIC [3]: 1 µM
MIC95 [4]: > 64 µM
MIC [5]: 2 µM
MFC [6]: > 64 µM
MFC [7]: 64 µM (≈ 19.6 µg/mL)
MIC95 [8]: 16 µM (≈ 4.9 µg/mL)
MFC [9]: 32 µM (≈ 9.8 µg/mL)
MFC [10]: 8 µM (≈ 2.45 µg/mL)
MIC95 [11]: 64 µM (≈ 19.6 µg/mL)
MFC [12]: > 64 µM
MIC95 [13]: 8 µM (≈ 2.45 µg/mL)
MFC [14]: > 64 µM
MFC [15]: > 64 µM
MIC95 [16]: > 64 µM
Activity [17]: inactive
MIC95 [18]: 1 µM (≈ 0.306 µg/mL)
MFC [19]: 64 µM (≈ 19.6 µg/mL)
MFC [20]: > 64 µM
Activity [21]: Not Active
MFC [22]: > 64 µM
MIC [23]: 1 µM
MIC95 [24]: 4 µM (≈ 1.23 µg/mL)
MIC95 [25]: > 64 µM
MFC [26]: 64 µM (≈ 19.6 µg/mL)
MIC95 [27]: 4 µM (≈ 1.23 µg/mL)
MIC [28]: 1 µM
MIC95 [29]: 1 µM (≈ 0.306 µg/mL)
MIC95 [30]: > 64 µM
MFC [31]: 8 µM (≈ 2.45 µg/mL)
MIC95 [32]: 16 µM (≈ 4.9 µg/mL)
MIC [33]: 1 µM
MFC [34]: > 64 µM
MIC95 [35]: 2 µM (≈ 0.613 µg/mL)
Activity [36]: inactive
MFC [37]: 2 µM (≈ 0.613 µg/mL)
MIC [38]: 1 µM
MIC [39]: 1 µM
MIC [40]: 1 µM
MIC [41]: 1 µM

— ChEMBL document CHEMBL4177755, “Combating Drug-Resistant Fungi with Novel Imperfectly Amphipathic Palindromic Peptides” (J Med Chem, 2018)
